Screens: PubChem, Broad Institute
This excerpt belongs to a sample that is enriched for hits.
T cruzi growth-1: T. cruzi intracellular proliferation inhibitors, primary screen, cell-based, beta-gal Tulahuen parasites, NIH3T3 host, luminescence. T. cruzi beta-gal in NIH3T3, GalScreen luminescence, 90 h. inhibition, % at 8.34 µM. hit rate 5.9% among 77,000. AID 624255, 2012;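 active means mean inhibition above about 93%, with at least 55% of replicates each passing it, limit read from the data, passing the limit was not always enough; inconclusive means only one of those two conditions holds; inactive means neither condition holds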
GASC1 inh: inhibitors of GASC-1 (KDM4C) histone demethylase, primary screen, biochemical, single concentration HTS. Lysine-specific demethylase 4C (Homo sapiens), Q9H3R0. GST-KDM4C 2-372, H3K9me3 peptide, LANCE TR-FRET. inhibition, % at 12.5 µM. hit rate 0.15% among 96,000;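 active means mean replicate inhibition above about 25%, with at least 55% of replicates also reaching it, limit read from the data, passing the limit was not always enough; inconclusive means only one of those two conditions met; inactive means neither condition met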
Target sequence (Q9H3R0 2-372 limits assumed): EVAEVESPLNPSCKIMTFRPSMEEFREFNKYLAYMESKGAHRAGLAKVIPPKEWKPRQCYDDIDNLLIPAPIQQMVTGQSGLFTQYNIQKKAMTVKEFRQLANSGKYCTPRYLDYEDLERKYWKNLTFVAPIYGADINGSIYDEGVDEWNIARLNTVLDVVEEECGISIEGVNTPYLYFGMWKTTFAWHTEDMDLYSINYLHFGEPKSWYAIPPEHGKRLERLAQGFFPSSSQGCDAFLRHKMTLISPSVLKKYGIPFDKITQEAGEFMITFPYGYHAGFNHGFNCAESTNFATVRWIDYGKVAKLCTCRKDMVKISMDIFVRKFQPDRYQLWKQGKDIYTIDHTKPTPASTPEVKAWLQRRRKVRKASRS
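System – N-terminal GST-fused human GASC-1 (KDM4C) fragment, residues 2-372 · Input – enzyme final amount 10 nM · Technique – LANCE TR-FRET, Eu antibody, ULight-streptavidin, EDTA, ex 340 nm, em 618/671 nm · Medium – HEPES buffer, pH 7.5, plus ascorbate · Incubation – enzyme reaction 30 min, then detection 60 min, both room temperature · Reagent – H3K9me3 peptide with Fe(II)/2OG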
IDH1 R132H inh: inhibitors of IDH1 R132H reductase, primary screen, biochemical, plate reader, single point; Isocitrate dehydrogenase [NADP] cytoplasmic (Homo sapiens), O75874; diaphorase/resazurin fluorescence, 60 min; inhibition, % at 10 µM; hit rate 0.18% among 70,000; AID 624101, 2012; in the data active means inhibition above about 34%; inconclusive means no clear call, values can overlap the other calls; inactive means below about 11%
Target sequence (O75874 whole entry R132H): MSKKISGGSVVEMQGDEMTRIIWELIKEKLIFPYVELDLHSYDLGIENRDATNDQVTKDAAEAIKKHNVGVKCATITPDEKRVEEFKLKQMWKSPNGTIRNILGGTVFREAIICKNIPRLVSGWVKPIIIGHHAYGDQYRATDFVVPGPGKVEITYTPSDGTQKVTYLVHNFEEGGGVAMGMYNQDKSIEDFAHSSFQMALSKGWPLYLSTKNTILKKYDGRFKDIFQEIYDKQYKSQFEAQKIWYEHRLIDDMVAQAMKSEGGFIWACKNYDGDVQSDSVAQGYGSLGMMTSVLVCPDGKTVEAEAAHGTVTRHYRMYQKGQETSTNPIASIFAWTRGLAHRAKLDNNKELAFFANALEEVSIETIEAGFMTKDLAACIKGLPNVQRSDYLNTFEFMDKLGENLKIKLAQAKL
T cruzi growth-2: T. cruzi intracellular proliferation inhibitors, confirmation, cell-based, NIH3T3 host, beta-gal parasite, luminescence, cherry-pick; shares compounds with T cruzi growth-1; T. cruzi beta-gal in NIH3T3, GalScreen luminescence, 90 h; inhibition, % at 8.35 µM; hit rate 72% among 5,600; AID 651739, 2012;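 active means mean replicate inhibition above about 95% and at least 55% of replicates individually reaching it, limit read from the data; inconclusive means only one of the two criteria is met; inactive means neither criterion is met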
T cruzi growth-3: inhibitors of intracellular T. cruzi replication, confirmation, NIH3T3 host cells, beta-gal parasites, cherry-pick, set 2. AID 651740, 2012. shares compounds with T cruzi growth-1. inhibition, % at 2.09 µM. hit rate 21% among 5,600. T. cruzi beta-gal in NIH3T3, GalScreen luminescence, 90 h;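 active means mean inhibition above about 95%, with at least 55% of replicates also reaching it, limit read from the data; inconclusive means meets just one of the two conditions; inactive means meets neither condition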
3T3 cytotox: cytotoxicity in mouse NIH/3T3 fibroblasts, confirmation, cytotoxicity control for T. cruzi proliferation inhibitor project, cell-based, cherry-pick, single point; shares compounds with T cruzi growth-1; NIH/3T3 viability, CellTiter-Glo ATP luminescence, 90 h; cytotoxicity (signal decrease), % at 8.35 µM; hit rate 14% among 5,600; AID 651742, 2012;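 active means mean signal decrease across replicates above about 35% based on untreated-well scatter, with enough replicates individually passing, limit read from the data; inconclusive means no rule stated though some were filed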
3T3 cytotox 2: NIH/3T3 fibroblast cytotoxicity, confirmation, cytotoxicity control, cell-based, cherry-pick, single point, set 2; shares compounds with T cruzi growth-1; hit rate 56% among 5,600; AID 651744, 2012; inhibition, % at 24.9 µM; NIH/3T3 viability, CellTiter-Glo ATP luminescence, 90 h;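 active means mean loss of cell viability signal at or above a set limit, and enough replicates individually reaching it; inconclusive means meets only the mean limit or only the replicate share; inactive means meets neither condition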
Large screens that a line does not name were inactive (follow-up assays come after a bar, where shown); ! = not active in a repeat.

C[C@@H]1CN([C@H](C)CO)C(=O)c2cc(NC(=O)Cc3ccccc3)ccc2O[C@H]1CN(C)CC1CCCCC1	none
CCc1csc(N2[C@H](CNCCOC)[C@H](c3ccccc3)[C@@H]2CO)n1	none (no result: IDH1 R132H inh)
C[C@@H]1CN([C@H](C)CO)C(=O)c2cc(NC(=O)C3CCCCC3)ccc2O[C@@H](C)CCCCO[C@@H]1CN(C)S(=O)(=O)c1ccc(Cl)cc1	T cruzi growth-1 102 | T cruzi growth-2 104 | T cruzi growth-3 inactive | 3T3 cytotox inactive | 3T3 cytotox 2 inactive
CCN1[C@@H]2Cn3c(ccc(/C=C/c4ccccc4)c3=O)[C@H]1[C@@H](C(=O)N1CCCCC1)[C@@H]2CO	T cruzi growth-1 170 (no result: IDH1 R132H inh) | T cruzi growth-2 inactive | T cruzi growth-3 inactive | 3T3 cytotox inactive | 3T3 cytotox 2 45
C[C@@H]1CN([C@@H](C)CO)S(=O)(=O)c2ccc(C3=CCCC3)cc2O[C@@H]1CN(C)C(=O)c1ccc(F)cc1	none (no result: T cruzi growth-1, IDH1 R132H inh)
C[C@H](CO)N1C[C@H](C)[C@@H](CN(C)Cc2ccccc2)OCCCC[C@H](C)Oc2ccc(N(C)C)cc2C1=O	T cruzi growth-1 100.1! | T cruzi growth-2 inactive | T cruzi growth-3 inactive | 3T3 cytotox inactive | 3T3 cytotox 2 inactive
C[C@H](CO)N1C[C@H](C)[C@H](CN(C)Cc2ccccc2C(F)(F)F)OCc2ccccc2-c2c(n(C)c3ccccc23)C1=O	none (no result: T cruzi growth-1, IDH1 R132H inh)
C[C@H]1CN([C@@H](C)CO)C(=O)c2cc(-c3ccncc3)cnc2O[C@@H]1CN(C)Cc1ccc(Oc2ccccc2)cc1	T cruzi growth-1 98.3 | T cruzi growth-2 104.8 | T cruzi growth-3 inactive | 3T3 cytotox inactive | 3T3 cytotox 2 103.5
CCCC(=O)Nc1ccc2c(c1)OC[C@H](C)N(C(=O)c1cccnc1)C[C@@H](C)[C@H](OC)CN(C)C2=O	T cruzi growth-1 100 | T cruzi growth-2 inactive | T cruzi growth-3 inactive | 3T3 cytotox inactive | 3T3 cytotox 2 inactive
COc1cccc(S(=O)(=O)N(C)C[C@H]2Oc3cc(C#CCN(C)C)ccc3S(=O)(=O)N([C@@H](C)CO)C[C@H]2C)c1	none
C[C@@H]1CN([C@@H](C)CO)C(=O)Cc2cc(NS(=O)(=O)c3cn(C)cn3)ccc2O[C@H]1CN(C)S(C)(=O)=O	none
C[C@H](CO)N1C[C@H](C)[C@H](CN(C)Cc2ccc(C(F)(F)F)cc2)Oc2c(NC(=O)Nc3ccc4c(c3)OCO4)cccc2C1=O	none (no result: IDH1 R132H inh)
C[C@@H]1CN([C@@H](C)CO)C(=O)c2cc(NS(=O)(=O)c3ccc(Cl)cc3)ccc2O[C@@H]1CN(C)S(=O)(=O)c1ccc(F)cc1	none
COc1cccc(S(=O)(=O)Nc2ccc3c(c2)OC[C@@H](C)N(Cc2cc(F)ccc2F)C[C@@H](C)[C@H](OC)CN(C)C3=O)c1	T cruzi growth-1 102.5 | T cruzi growth-2 106.9 | T cruzi growth-3 inactive | 3T3 cytotox inactive | 3T3 cytotox 2 inactive
COc1ccc(S(=O)(=O)Nc2ccc3c(c2)C(=O)N([C@@H](C)CO)C[C@H](C)[C@@H](CN(C)Cc2ccc(Cl)c(Cl)c2)O3)cc1	none
CO[C@H](CN(C)C(=O)Nc1ccc(Cl)cc1)[C@@H](C)CN(Cc1ccccc1Cl)[C@@H](C)CO	T cruzi growth-1 inconclusive | T cruzi growth-2 109 | T cruzi growth-3 inactive | 3T3 cytotox inactive | 3T3 cytotox 2 40
C[C@@H]1CN([C@@H](C)CO)C(=O)c2cc(C#CCC3CCCC3)cnc2O[C@H]1CN(C)C(=O)c1cnccn1	none
CO[C@H](CN(C)S(=O)(=O)c1ccc(F)cc1)[C@H](C)CN(Cc1ccccc1Cl)[C@H](C)CO	none
COc1ccc(S(=O)(=O)N(C)C[C@@H]2OCCCC[C@@H](C)Oc3ccc(NC(=O)Nc4ccc(F)cc4)cc3C(=O)N([C@@H](C)CO)C[C@@H]2C)cc1	none (no result: IDH1 R132H inh)
CCCN(C)C[C@@H]1Oc2cc(C#Cc3cccc(F)c3)ccc2S(=O)(=O)N([C@@H](C)CO)C[C@@H]1C	T cruzi growth-1 111 | T cruzi growth-2 113 | T cruzi growth-3 inactive | 3T3 cytotox inactive | 3T3 cytotox 2 102
C[C@@H]1CCCCO[C@@H](CN(C)Cc2ccccc2)[C@@H](C)CN([C@H](C)CO)C(=O)c2cc(N(C)C)ccc2O1	none (no result: IDH1 R132H inh)
C[C@H](CO)N1C[C@H](C)[C@H](CN(C)C(=O)C2CC2)Oc2cc(C#Cc3ccncc3)ccc2S1(=O)=O	T cruzi growth-1 105 | T cruzi growth-2 105 | T cruzi growth-3 inactive | 3T3 cytotox inactive | 3T3 cytotox 2 65
C[C@H]1CN([C@@H](C)CO)S(=O)(=O)c2ccc(-c3ccccc3)cc2O[C@@H]1CN(C)Cc1ccccc1	none
N#Cc1c(NC(=O)CSc2ncn(-c3ccccc3)n2)sc2c1CCCC2	none (no result: T cruzi growth-1, GASC1 inh)
CO[C@@H](CN(C)S(=O)(=O)c1cccc(Cl)c1)[C@@H](C)CN([C@H](C)CO)S(=O)(=O)c1ccc(Cl)cc1	none
CN1c2ccc(-c3ccc(C#N)cc3)cc2[C@@H]2[C@@H](CCN2C(=O)Nc2ccccc2F)[C@@H]1CO	none (no result: IDH1 R132H inh)
C[C@@H]1CCCCO[C@@H](CN(C)C(=O)CCC(F)(F)F)[C@@H](C)CN([C@H](C)CO)C(=O)c2cc(NS(=O)(=O)c3ccc(Cl)cc3)ccc2O1	none (no result: IDH1 R132H inh)
CCS(=O)(=O)Nc1ccc2c(c1)C(=O)N(C)C[C@H](OC)[C@@H](C)CN(CC1CCCCC1)[C@@H](C)CO2	none
CCCNC(=O)N1[C@H](CO)[C@@H](c2ccccc2)[C@@H]1CNC(=O)c1ccccc1	none (no result: IDH1 R132H inh)
C[C@@H]1CN([C@@H](C)CO)C(=O)c2cc(NC(=O)Nc3ccc(F)cc3)ccc2O[C@@H](C)CCCCO[C@H]1CN(C)Cc1ccc(Cl)c(Cl)c1	T cruzi growth-1 103.2 | T cruzi growth-2 inactive | T cruzi growth-3 110.2 | 3T3 cytotox 44.1 | 3T3 cytotox 2 inactive
C[C@H](CO)N1C[C@H](C)[C@H](CN(C)C(=O)NC2CCCC2)Oc2cc(C#Cc3ccc(F)cc3)ccc2S1(=O)=O	T cruzi growth-1 104 (no result: IDH1 R132H inh) | T cruzi growth-2 95 | T cruzi growth-3 116 | 3T3 cytotox inactive | 3T3 cytotox 2 61
CCCC#Cc1ccc2c(c1)O[C@H](CN(C)C(C)=O)[C@H](C)CN([C@H](C)CO)S2(=O)=O	none (no result: T cruzi growth-1)
COc1ccc(CN(C)C[C@H]2Oc3ccc(NS(C)(=O)=O)cc3C(=O)N([C@H](C)CO)C[C@@H]2C)cc1	none (no result: T cruzi growth-1)
O=C(Nc1ccc(F)cc1)N1CCCCN2[C@H](CO)[C@H](c3ccc(C#Cc4ccccc4)cc3)[C@@H]2C1	none (no result: IDH1 R132H inh)
Cc1ccc(S(=O)(=O)N(CC(=O)Nc2ccc(C(N)=O)cc2)C2CCCCC2)cc1	none (no result: T cruzi growth-1, GASC1 inh)
